Experimental findings from ChEMBL document CHEMBL1139312, “Synthesis and SAR of 6-chloro-4-fluoroalkylamino-2-heteroaryl-5-(substituted)phenylpyrimidines as anti-cancer agents” (Bioorg Med Chem, 2009) are described below.

Data set [1] is described as follows: Induction of tubulin polymerization.
The subject of another data set is COLO 205. In words: Antiproliferative activity against human COLO205 cells after 24 hrs by MTS assay. In kind it is functional, cell-based.
The nature of data set [2]: Ratio of IC50 for human KBV1 cells to IC50 for human KB cells. It counts as functional. In a few lines: (§1)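 Resistance ratio: IC50 in KB 8.5 or KB V1 cells divided by IC50 in parental KB cells, each IC50 from 10-concentration duplicate dose–response curves; ratio near 1 means no resistance.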
Data set [3] in a line: Antiproliferative activity against human KBV1 cells after 3 days by SRB assay. In kind it is functional, cell-based. As to conditions: KB-V1, 72 h.
Data set [4] relates to KB. In words: Antiproliferative activity against human KB cells after 3 days by SRB assay. In kind it is functional, cell-based. As to conditions: 72 h. (In SRB staining, fixed cells bind dye roughly in proportion to their protein.)
The nature of data set [5]: Antiproliferative activity against human KB 8.5 cells after 3 days by SRB assay. It counts as functional, cell-based. As to conditions: 72 h.
The next data set has as its system LOX. As to the kind of experiment: Antitumor activity against human LOX cells xenografted in Foxn1nu mouse assessed as reduction in tumor growth at 1 to 6 mg/kg, iv. In kind it is functional, organism-based. Summed up: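 LOX melanoma cells (2 × 10⁶ per animal) were implanted s.c. in the flank of female NU/NU-Foxn1nu mice, which were staged at about 100 mg tumor mass. Compound was dosed i.v. in 0.9% saline on days 1, 5 and 9 after staging, with a vehicle-only i.v. control. Five mice per group. Relative tumor growth = mean tumor mass on day d / group mean on day 0.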

In another data set the test system is NCI-H460. In words: Antitumor activity against human H460 cells xenografted in Foxn1nu mouse assessed as reduction in tumor growth at 2.5 to 10 mg/kg, po. It counts as functional, organism-based. In a few lines:
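Female NU/NU-Foxn1nu mice were injected s.c. in the flank with 1 × 10⁶ H460 cells per animal and staged (randomized) when tumors reached about 100 mg. Compound was given by oral gavage in Klucel on days 0 and 7 after staging. Controls received vehicle only, i.v. Nine animals per group; tumor mass was followed over days.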
Background: Xenograft models place foreign cells or tissue in a host animal.

Data set [6] has as its system KB. In words: Ratio of IC50 for human KB 8.5 cells to IC50 for human KB cells. In kind it is functional. In a few lines:
as §1

Data set [7] in a line: Metabolic stability in male Sprague-Dawley rat liver microsomes at 1 uM after 30 mins. It counts as ADME, Microsome. Summed up: (§2)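 Liver microsomes (1 mg/mL) from each species and sex were incubated with compound for 30 min at 37 °C in the presence of NADPH. Read-out was metabolic half-life (t1/2).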
Data set [8] can be described thus: Aqueous solubility at pH 7.4 by shake flask method. In kind it is physicochemical.
Data set [9] in a line: Metabolic stability in male human liver microsomes at 1 uM after 30 mins. In kind it is ADME, Microsome. In a few lines: as §2
(In general: Liver microsomes are vesicles of endoplasmic reticulum, rich in cytochrome P450 enzymes.)

The nature of data set [10]: Clearance in rat. Conditions: in vivo. It counts as ADME, organism-based. In a few lines:
(§3)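 Rat pharmacokinetic parameters were derived by non-compartmental, model-independent analysis.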

Data set [11] is described as follows: Metabolic stability in female nude mouse liver microsomes at 1 uM after 30 mins. It counts as ADME, Microsome. Summed up:
as §2

Data set [12] can be described thus: Metabolic stability in male cynomolgus monkey liver microsomes at 1 uM after 30 mins. It counts as ADME, Macaca fascicularis, Microsome. Summed up: as §2
The nature of data set [13]: Bioavailability in rat. Conditions: in vivo. In kind it is ADME, organism-based. In a few lines: as §3
The nature of data set [14]: Volume of distribution in rat. It counts as ADME, organism-based. As to conditions: in vivo. Summed up:
as §3

A short description of data set [15]: Metabolic stability in male Beagle dog liver microsomes at 1 uM after 30 mins. In kind it is ADME, Canis lupus familiaris, Microsome. Summed up: as §2
Data set [16] can be described thus: Metabolic stability in female Sprague-Dawley rat liver microsomes at 1 uM after 30 mins. It counts as ADME, Microsome. Summed up:
as §2

Data set [17] in a line: Half life in rat. Conditions: in vivo. In kind it is ADME, organism-based. In a few lines: as §3

Values after ≈ are worked out from the molar mass of the structure shown. Active and inactive are the calls of the source. The rule behind the calls is not given here.

Take `CNCCCOc1cc(F)c(-c2c(Cl)nc(-n3cccn3)nc2N[C@@H](C)C(F)(F)F)c(F)c1` [listing 1 of 3 here]: in data set [1], the outcome was Active.
The IC50 is the point on the concentration scale where inhibition reaches its midpoint. On to `Fc1cc(F)c(-c2c(Cl)nc(-c3ccc4ccccc4n3)nc2NCC(F)(F)F)c(F)c1`, for which, in the data set on COLO 205 (Homo sapiens, COLO 205, 24 h), the midpoint of inhibition, the IC50, lay at 250 nM.
In the case of `CNCCCOc1cc(F)c(-c2c(Cl)nc(-c3ccccn3)nc2N[C@@H](C)C(F)(F)F)c(F)c1` [listing 1 of 3 here], the result in data set [1] was Active.
`Fc1cc(F)c(-c2c(Cl)nc(-c3cccs3)nc2NCC(F)(F)F)c(F)c1`: in the data set on COLO 205 (Homo sapiens, COLO 205, 24 h), the midpoint of inhibition, the IC50, lay at 3460 nM.
For `CNCCCOc1cc(F)c(-c2c(Cl)nc(-c3ccccn3)nc2N[C@@H](C)C(F)(F)F)c(F)c1` [listing 2 of 3 here], the “Ratio IC50” value in data set [2] was determined as 68. The figures for the 50% inhibitory concentration (IC50) (in [3]; with KB [4]; in data set [5]) were 423 nM, 6.2 nM and 21 nM, respectively.
`Fc1cc(F)c(-c2c(Cl)nc(-c3cc4ccccc4cn3)nc2NCC(F)(F)F)c(F)c1` came in with a half-maximal inhibitory concentration (IC50) in the data set with COLO 205 (Homo sapiens, COLO 205, 24 h) of 119 nM.
In the data set on COLO 205 (Homo sapiens, COLO 205, 24 h), `C[C@H](Nc1nc(-n2cccn2)nc(Cl)c1-c1c(F)cc(F)cc1F)C(F)(F)F` had an IC50 of 19 nM.
As for `CN(C)CCCOc1cc(F)c(-c2c(Cl)nc(-n3ccnc3)nc2NCC(F)(F)F)c(F)c1`, the concentration for half-maximal inhibition (IC50) in the data set with COLO 205 (Homo sapiens, COLO 205, 24 h) is 682 nM.
Still for that read-out and setting: the same measure for `C[C@H](Nc1nc(-c2cnccn2)nc(Cl)c1-c1c(F)cc(F)cc1F)C(F)(F)F`: 51 nM; for `Fc1cc(F)c(-c2c(Cl)nc(-n3ccnc3)nc2NCC(F)(F)F)c(F)c1`: 3030 nM; for `Fc1cc(F)c(-c2c(Cl)nc(-c3nccc4ccccc34)nc2NCC(F)(F)F)c(F)c1`: 4680 nM.
`CN(C)CCCCOc1cc(F)c(-c2c(Cl)nc(-c3cnccn3)nc2NCC(F)(F)F)c(F)c1` returned an IC50 in the data set on COLO 205 (Homo sapiens, COLO 205, 24 h) of 32 nM.
Compound `CNCCCOc1cc(F)c(-c2c(Cl)nc(-c3ccccn3)nc2N[C@@H](C)C(F)(F)F)c(F)c1` [listing 3 of 3 here] yielded a half-inhibitory concentration (IC50) in the data set with COLO 205 (Homo sapiens, COLO 205, 24 h) of 5.2 nM.
As for `CC[C@]1(O)C[C@H]2CN(CCc3c([nH]c4ccccc34)[C@@](C(=O)OC)(c3cc4c(cc3OC)N(C=O)[C@H]3[C@@](O)(C(=O)OC)[C@H](OC(C)=O)[C@]5(CC)C=CCN6CC[C@]43[C@@H]65)C2)C1` [VINCRISTINE], the IC50 in the data set on COLO 205 (Homo sapiens, COLO 205, 24 h) is 2.6 nM; in data set [3], 2040 nM; in the data set on KB [4], 2.2 nM; in data set [5], 58 nM. Besides, the “Ratio IC50” value in [2] is reported as 925.
As for `CNCCCOc1cc(F)c(-c2c(Cl)nc(-c3cnccn3)nc2N[C@@H](C)C(F)(F)F)c(F)c1` [listing 1 of 3 here], the result (in data set [1]; in the data set with LOX; in the data set on NCI-H460) was Active.
`Fc1cc(F)c(-c2c(Cl)nc(-c3ccco3)nc2NCC(F)(F)F)c(F)c1` had a concentration for half-maximal inhibition (IC50) with COLO 205 (Homo sapiens, COLO 205, 24 h) of 232 nM.
The same measure, in the same setting: the same measure for `CN(C)CCCOc1cc(F)c(-c2c(Cl)nc(-c3ncccn3)nc2NCC(F)(F)F)c(F)c1`: 49 nM; for `Fc1cc(F)c(-c2c(Cl)nc(-c3ccncc3)nc2NCC(F)(F)F)c(F)c1`: more than 5000 nM.
For `CNCCCOc1cc(F)c(-c2c(Cl)nc(-n3cccn3)nc2N[C@@H](C)C(F)(F)F)c(F)c1` [listing 2 of 3 here], the “Ratio IC50” value in the data set with KB [6] came out at 13; in [2], 237. Moreover, the half-maximal inhibitory concentration (IC50) in data set [3] was 569 nM; in the data set with KB [4], 2.4 nM; in [5], 32 nM.
`Fc1cc(F)c(-c2c(Cl)nc(-c3cccnc3)nc2NCC(F)(F)F)c(F)c1` came in with an IC50 in the data set on COLO 205 (Homo sapiens, COLO 205, 24 h) of 3930 nM.
As for `Fc1cc(F)c(-c2c(Cl)nc(-c3cnccn3)nc2NCC(F)(F)F)c(F)c1`, the IC50 in the data set on COLO 205 (Homo sapiens, COLO 205, 24 h) amounted to 84 nM.
Regarding `CN(C)CCCOc1cc(F)c(-c2c(Cl)nc(-c3cnccn3)nc2NCC(F)(F)F)c(F)c1` [listing 1 of 2 here], the IC50 is 22 nM with COLO 205 (colo 205), 99 nM in [3], 20 nM in the data set on KB [4] and 24 nM in [5]. Besides, the “Ratio IC50” value in the data set with KB [6] is 1.2; in data set [2], 5.
In the case of `CNCCCOc1cc(F)c(-c2c(Cl)nc(-n3cccn3)nc2N[C@@H](C)C(F)(F)F)c(F)c1` [listing 3 of 3 here], the IC50 with COLO 205 (Homo sapiens, COLO 205, 24 h) stood at 2.4 nM.
On the same count and under the same terms, as for `C[C@H](Nc1nc(-c2ccccn2)nc(Cl)c1-c1c(F)cc(F)cc1F)C(F)(F)F`, the figure is 29 nM.
As to `CC(=O)O[C@H]1C(=O)[C@@]2(C)[C@H]([C@H](OC(=O)c3ccccc3)[C@]3(O)C[C@H](OC(=O)[C@H](O)[C@@H](NC(=O)c4ccccc4)c4ccccc4)C(C)=C1C3(C)C)[C@]1(OC(C)=O)CO[C@@H]1C[C@@H]2O` [PACLITAXEL], the IC50 in the data set on COLO 205 (Homo sapiens, COLO 205, 24 h) worked out at 3.3 nM; in data set [3], 2010 nM.
Compound `CNCCCOc1cc(F)c(-c2c(Cl)nc(-c3cnccn3)nc2N[C@@H](C)C(F)(F)F)c(F)c1` [listing 2 of 3 here] returned a 50% inhibitory concentration (IC50) in the data set on COLO 205 (Homo sapiens, COLO 205, 24 h) of 8.9 nM.
As usually defined, the half-life is the time in which the quantity being followed falls by half. Usually thermodynamic solubility stands for the concentration in solution at equilibrium with solid. What is called clearance is the rate of elimination divided by the concentration. The bioavailability is dose-corrected exposure relative to a reference, in per cent. Broadly, the Vd is the apparent volume that relates the amount in the body to the concentration in plasma or blood. On to `CNCCCOc1cc(F)c(-c2c(Cl)nc(-c3cnccn3)nc2N[C@@H](C)C(F)(F)F)c(F)c1` [listing 3 of 3 here], for which the IC50 was determined as 6.9 nM in the data set with COLO 205 (colo 205), 405 nM in data set [3], 7 nM with KB [4] and 24 nM in data set [5]. In addition, the figures for the “Ratio IC50” value (in the data set with KB [6]; in data set [2]) were 3.4 and 58, respectively. The half-life at 1 µM in data set [7], in data set [9], in data set [11], in data set [12], in data set [15] and in data set [16] was more than 1 h throughout. The same compound gave a thermodynamic solubility in data set [8] of 540 µg/mL (≈ 1070 µM). In data set [10], this compound came in with a clearance of 21 mL/min/kg. Moreover, the bioavailability in data set [13] was 100%. The same compound displayed a volume of distribution (Vd) in data set [14] of 14 L/kg. In data set [17], this compound had a half-life of 8.6 h.
`Fc1cc(F)c(-c2c(Cl)nc(-n3cccn3)nc2NCC(F)(F)F)c(F)c1` registered an IC50 in the data set on COLO 205 (Homo sapiens, COLO 205, 24 h) of 53 nM.
For the compound `CN(C)CCCOc1cc(F)c(-c2c(Cl)nc(-c3cnccn3)nc2NCC(F)(F)F)c(F)c1` [listing 2 of 2 here], in the data set on COLO 205 (Homo sapiens, COLO 205, 24 h), the half-maximal inhibitory concentration (IC50) came out at 18 nM.
The compound `Cn1ccnc1-c1nc(Cl)c(-c2c(F)cc(F)cc2F)c(NCC(F)(F)F)n1` displayed an IC50 in the data set on COLO 205 (Homo sapiens, COLO 205, 24 h) of 77 nM.
Turning to `CN(C)CCOc1cc(F)c(-c2c(Cl)nc(-c3cnccn3)nc2NCC(F)(F)F)c(F)c1`, the 50% inhibitory concentration (IC50) in the data set on COLO 205 (Homo sapiens, COLO 205, 24 h) worked out at 128 nM.
`Fc1cc(F)c(-c2c(Cl)nc(-c3ccccn3)nc2NCC(F)(F)F)c(F)c1` yielded a concentration for half-maximal inhibition (IC50) in the data set on COLO 205 (Homo sapiens, COLO 205, 24 h) of 39 nM.
`Fc1cc(F)c(-c2c(Cl)nc(-c3ncccn3)nc2NCC(F)(F)F)c(F)c1` registered an IC50 in the data set on COLO 205 (Homo sapiens, COLO 205, 24 h) of 265 nM.
